ChEMBL document CHEMBL5674884, “Ezh2 inhibition in Kras-driven lung cancer amplifies inflammation and associated vulnerabilities” (J Exp Med, 2018)
Blank lines part the entries; values can stand above or below the compound they belong to. The source made the active and inactive calls. The rule behind the calls is not given here.

Tests used:
[1] = system: NSCLC; experiment: Antitumor activity in KrasG12D/+ harbouring mouse NSCLC cells xenografted in BALB/c nude mouse assessed as reduced tumor progression; type: functional; details: dose 50.0 mg/kg, route iv
[2] = target: Histone-lysine N-methyltransferase EZH2 (Mus musculus) (UniProt Q61188); experiment: In vivo inhibition of Ezh2 in BALB/c nude mouse expressing KrasG12D/+ assessed as Parp1 expression at 50 mg/kg, iv in the presence of BTZ/NM by Immunoblot analysis; type: functional, organism-based
Sequence of Histone-lysine N-methyltransferase EZH2 (Mus musculus) (Q61188 whole entry): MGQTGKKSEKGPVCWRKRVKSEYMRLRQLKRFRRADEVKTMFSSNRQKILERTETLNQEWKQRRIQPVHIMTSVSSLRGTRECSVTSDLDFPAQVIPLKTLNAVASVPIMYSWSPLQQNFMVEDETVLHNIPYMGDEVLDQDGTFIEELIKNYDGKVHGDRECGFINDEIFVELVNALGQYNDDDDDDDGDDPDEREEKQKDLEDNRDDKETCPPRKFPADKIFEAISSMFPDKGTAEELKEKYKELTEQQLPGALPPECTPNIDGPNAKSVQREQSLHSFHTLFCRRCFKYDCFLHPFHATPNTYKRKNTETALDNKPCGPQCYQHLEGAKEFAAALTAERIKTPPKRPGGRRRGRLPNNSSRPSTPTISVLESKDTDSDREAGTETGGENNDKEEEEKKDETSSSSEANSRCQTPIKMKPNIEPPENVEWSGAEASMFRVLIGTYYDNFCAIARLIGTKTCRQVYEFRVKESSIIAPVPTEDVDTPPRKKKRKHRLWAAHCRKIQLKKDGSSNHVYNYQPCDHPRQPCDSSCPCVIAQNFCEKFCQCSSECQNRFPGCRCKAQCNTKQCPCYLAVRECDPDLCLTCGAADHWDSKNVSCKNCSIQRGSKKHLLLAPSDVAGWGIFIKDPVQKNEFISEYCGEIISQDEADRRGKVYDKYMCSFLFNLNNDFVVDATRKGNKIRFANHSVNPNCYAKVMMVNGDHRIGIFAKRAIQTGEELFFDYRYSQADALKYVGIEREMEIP
Method in brief: (§1)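 Mice with Kras G12D/+;Trp53-/- lung grafts given GSK126 or vehicle, randomized after 15 d to one maximum tolerated dose of BTZ and NM, and sacrificed 20 h later. Tumor lysates in RIPA with protease/phosphatase inhibitors, equal protein run on 4-12% Bis-Tris gels and immunoblotted with ECL detection for phospho-Akt, cleaved Parp1 and cleaved caspase-3.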

[3] = target: Histone-lysine N-methyltransferase EZH2 (Mus musculus) (UniProt Q61188); experiment: In vivo inhibition of Ezh2 in BALB/c nude mouse xenografted with KrasG12D/+ expressing NSCLC cells (unknown origin) assessed as upregulation of H3K27ac at 50 mg/kg, iv by IHC analysis; type: functional, organism-based
[4] = target: Histone-lysine N-methyltransferase EZH2 (Mus musculus) (UniProt Q61188); experiment: In vivo inhibition of Ezh2 in BALB/c nude mouse expressing KrasG12D/+ assessed as phospho-Akt expression at 50 mg/kg, iv in the presence of BTZ/NM by Immunoblot analysis; type: functional, organism-based; method in brief: as §1
[5] = target: Histone-lysine N-methyltransferase EZH2 (Homo sapiens) (UniProt Q15910); experiment: Inhibition of Ezh2 in human A549 cells assessed as enhanced NF- kappa B activity; type: cell-based
Sequence of Histone-lysine N-methyltransferase EZH2 (Homo sapiens) (Q15910 whole entry, looked up): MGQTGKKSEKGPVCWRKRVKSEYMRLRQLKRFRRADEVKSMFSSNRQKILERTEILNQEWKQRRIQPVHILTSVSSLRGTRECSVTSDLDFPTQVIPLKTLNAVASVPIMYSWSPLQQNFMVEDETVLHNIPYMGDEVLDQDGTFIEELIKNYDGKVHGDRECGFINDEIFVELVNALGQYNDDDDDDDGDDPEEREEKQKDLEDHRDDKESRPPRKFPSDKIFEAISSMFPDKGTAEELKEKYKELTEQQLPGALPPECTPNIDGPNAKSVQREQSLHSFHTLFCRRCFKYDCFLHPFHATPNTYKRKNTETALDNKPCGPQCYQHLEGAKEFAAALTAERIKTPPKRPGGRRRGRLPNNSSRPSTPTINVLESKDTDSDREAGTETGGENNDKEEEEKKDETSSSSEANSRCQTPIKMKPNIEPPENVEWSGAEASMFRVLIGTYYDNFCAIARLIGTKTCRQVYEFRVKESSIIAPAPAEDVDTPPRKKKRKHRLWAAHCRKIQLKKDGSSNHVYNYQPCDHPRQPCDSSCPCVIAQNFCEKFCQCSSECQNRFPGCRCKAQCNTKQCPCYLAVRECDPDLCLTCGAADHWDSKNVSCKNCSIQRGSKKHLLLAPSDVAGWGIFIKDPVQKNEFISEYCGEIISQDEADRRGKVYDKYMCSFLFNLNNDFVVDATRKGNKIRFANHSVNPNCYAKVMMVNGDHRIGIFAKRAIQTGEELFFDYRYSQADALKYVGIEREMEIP
Method in brief: (§2)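 A549 cells carrying an NF-kB-responsive element/minimal TA promoter luciferase reporter, pretreated with GSK126 or vehicle. Stimulated with TNF-a for 3 h, or continuously with TNF-a or LPS over 16 h. Luminescence read on plate reader; two-way ANOVA; three independent experiments.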

[6] = target: Histone-lysine N-methyltransferase EZH2 (Mus musculus) (UniProt Q61188); experiment: In vivo inhibition of Ezh2 in BALB/c nude mouse expressing Kras G12D/+ assessed as reduction of Akt phosphorylation at 50 mg/kg, iv by immunoblotting analysis; type: functional, organism-based; method in brief: as §1
[7] = system: NSCLC; experiment: Antitumor activity against Kras G12D/+ expressing mouse NSCLC cells xenografted in BALB/c nude mouse assessed as reduction in tumor burden at 50 mg/kg, iv for 30 days; type: functional, organism-based; details: time 30.0 day
[8] = system: NSCLC; experiment: Antiinflammatory activity in […] EZH2 inhibited mouse NSCLC cells xenografted in BALB/C mouse assessed as upregulation of JAK/STAT pathway at 50 mg/kg, iv for 10 days; type: functional, organism-based; details: time 10.0 day
Method in brief: (§3)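 Tail vein grafts of Kras G12D/+;Trp53-/- cells in nude mice, treated daily with 50 mg/kg GSK126 for 10 d (n = 4) or to humane endpoint (n = 3), or vehicle (n = 2). GFP+ tumor cells sorted by FACS, RNA-seq run, fold change taken over vehicle, and pathway activity inferred by PROGENy scoring.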

[9] = target: Histone-lysine N-methyltransferase EZH2 (Homo sapiens) (UniProt Q15910); experiment: Inhibition of Ezh2 in human NCI-H2122 cells assessed as p65 phosphorylation by Immunoblot analysis; type: cell-based
Method in brief: (§4)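 A549, H1944 and H2122 cells treated continuously 5 d with GSK126 or vehicle, then replated at low confluence. Whole-cell RIPA extracts immunoblotted for phospho-p65 (S536) and total p65.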

[10] = system: NSCLC; experiment: Antitumor activity against KrasG12D/+ expressing mouse NSCLC cells xenografted in BALB/c nude mouse assessed as reduced cell proliferation at 50 mg/kg, iv in the presence of BTZ/NM; type: functional, organism-based
Method in brief: (§5)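 Tumors from mice given daily GSK126/vehicle then alternating BTZ/NM, stained by IHC (n = 3 animals). Lung area divided into equal fields; ten fields per animal counted automatically for immunoreactive cells.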

[11] = target: Histone-lysine N-methyltransferase EZH2 (Mus musculus) (UniProt Q61188); experiment: In vivo inhibition of Ezh2 in BALB/c nude mouse expressing Kras G12D/+ assessed as Erk1/2 expression level at 50 mg/kg, iv by immunoblotting analysis; type: functional, organism-based
[12] = target: Histone-lysine N-methyltransferase EZH2 (Mus musculus) (UniProt Q61188); experiment: In vivo inhibition of Ezh2 in BALB/c nude mouse xenografted with KrasG12D/+ expressing NSCLC cells (unknown origin) assessed as upregulation of H3K27ac at 50 mg/kg, iv by qRT-PCR analysis; type: functional, organism-based
[13] = target: Histone-lysine N-methyltransferase EZH2 (Mus musculus) (UniProt Q61188); experiment: In vivo inhibition of Ezh2 in BALB/c nude mouse expressing KrasG12D/+ assessed as Caspase-3 cleavage expression at 50 mg/kg, iv in the presence of BTZ/NM by Immunoblot analysis; type: functional, organism-based; method in brief: as §1
[14] = system: NSCLC; experiment: Antitumor activity against Kras G12D/+ expressing mouse NSCLC cells xenografted in BALB/c nude mouse assessed as reduction in lung adenoma formation at 50 mg/kg, iv for 12 days by H&E staining analysis; type: functional, organism-based; details: time 12.0 day
[15] = system: NSCLC; experiment: Upregulation of Cxcr4 gene in mouse NSCLC cells expressing KrasG12D/+; type: functional, cell-based
[16] = target: Histone-lysine N-methyltransferase EZH2 (Mus musculus) (UniProt Q61188); experiment: In vivo inhibition of Ezh2 in BALB/c nude mouse expressing Kras G12D/+ assessed as Erk1/2 expression level at 50 mg/kg, iv by IHC staining; type: functional, organism-based; method in brief: as §5
[17] = target: Histone-lysine N-methyltransferase EZH2 (Mus musculus) (UniProt Q61188); experiment: In vivo inhibition of EZH2 in BALB/c nude mouse xenografted with Kras G12D/+ NSCLC cells (unknown origin) assessed as H3K27me3 level at 50 mg/kg, iv for 30 days by IHC analysis; type: functional, organism-based; details: time 30.0 day
[18] = target: Histone-lysine N-methyltransferase EZH2 (Mus musculus) (UniProt Q61188); experiment: In vivo inhibition of Ezh2 in BALB/c nude mouse xenografted with KrasG12D/+ expressing NSCLC cells (unknown origin) assessed as upregulation of H3K27me3 at 50 mg/kg, iv by IHC analysis; type: functional, organism-based
[19] = target: Histone-lysine N-methyltransferase EZH2 (Mus musculus) (UniProt Q61188); experiment: In vivo inhibition of Ezh2 in BALB/c nude mouse expressing KrasG12D/+ assessed as increased survival rate at day 21 at 50 mg/kg, iv in the presence of BTZ/NM; type: functional, organism-based
Method in brief: (§6)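 Nude mice with tail-vein Kras G12D/+;Trp53-/- grafts dosed daily with GSK126 or vehicle from day 4 (n = 7/6). BTZ and NM then given on alternating days from day 19: BTZ 0.8 mg/kg on day one, 0.2 mg/kg plus NM 5 mg/kg on day two. Luciferase imaging analyzed by two-way ANOVA; survival recorded to humane endpoint.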

[20] = system: NSCLC; experiment: Antitumor activity against KrasG12D/+ expressing mouse NSCLC cells xenografted in BALB/c nude mouse assessed as increase in survival rate at 50 mg/kg, iv in the presence of BTZ/NM; type: functional, organism-based; method in brief: as §6
[21] = system: NSCLC; experiment: Antiinflammatory activity in […] EZH2 inhibited mouse NSCLC cells xenografted in BALB/C mouse assessed as upregulation of NF-kappaB pathway at 50 mg/kg, iv for 10 days; type: functional, organism-based; details: time 10.0 day; method in brief: as §3
[22] = target: Histone-lysine N-methyltransferase EZH2 (Mus musculus) (UniProt Q61188); experiment: In vivo inhibition of Ezh2 in BALB/c nude mouse expressing KrasG12D/+ assessed as cleaved Caspase-3 at 50 mg/kg, iv in the presence of BTZ/NM by IHC staining; type: functional, organism-based; method in brief: as §5
[23] = target: Histone-lysine N-methyltransferase EZH2 (Mus musculus) (UniProt Q61188); experiment: In vivo inhibition of Ezh2 in BALB/c nude mouse expressing KrasG12D/+ assessed as Erk1/2 phosphorylation at 50 mg/kg, iv in the presence of BTZ/NM by IHC staining; type: functional, organism-based; method in brief: as §5
[24] = system: NSCLC; experiment: Antiinflammatory activity in […] EZH2 inhibited mouse NSCLC cells xenografted in BALB/C mouse assessed as upregulation of TNF-alpha pathway at 50 mg/kg, iv for 10 days; type: functional, organism-based; details: time 10.0 day; method in brief: as §3
[25] = system: NSCLC; experiment: Anti-tumor activity against Ezh2i knockdown NSCLC cells (unknown origin) xenografted in BALB/c nude mouse assessed as increase in lifespan at 50 mg/kg, iv measured for 30 days; type: functional, organism-based; details: time 30.0 day
[26] = target: Histone-lysine N-methyltransferase EZH2 (Homo sapiens) (UniProt Q15910); experiment: Inhibition of Ezh2 in human A549 cells assessed as p65 phosphorylation by Immunoblot analysis; type: cell-based; method in brief: as §4
[27] = system: NSCLC; experiment: Antitumor activity against KrasG12D/+ expressing mouse NSCLC cells xenografted in BALB/c nude mouse assessed as reduced tumor growth at 50 mg/kg, iv in the presence of BTZ/NM; type: functional, organism-based; method in brief: as §6
[28] = target: Histone-lysine N-methyltransferase EZH2 (Homo sapiens) (UniProt Q15910); experiment: Inhibition of Ezh2 in TNF-alpha stimulated human A549 cells assessed as enhanced NF- kappa B activity; type: cell-based; method in brief: as §2
[29] = target: Histone-lysine N-methyltransferase EZH2 (Mus musculus) (UniProt Q61188); experiment: Inhibition of Ezh2 in mouse NSCLC cells co-cultured with Raw264.7 cells assessed as H3K27ac level by qRT-PCR analysis; type: cell-based
[30] = system: NSCLC; experiment: Anti-tumor activity against Kras G12D/+ expressing mouse NSCLC cells xenografted in BALB/c nude mouse assessed as decrease in frequency distribution of lesions at 50 mg/kg, iv for 30 days; type: functional, organism-based; details: time 30.0 day
[31] = target: Histone-lysine N-methyltransferase EZH2 (Homo sapiens) (UniProt Q15910); experiment: Inhibition of Ezh2 in human NCI-H1944 cells assessed as p65 phosphorylation by Immunoblot analysis; type: cell-based; method in brief: as §4
[32] = target: Histone-lysine N-methyltransferase EZH2 (Homo sapiens) (UniProt Q15910); experiment: Inhibition of Ezh2 in LPS stimulated human A549 cells assessed as enhanced NF- kappa B activity; type: cell-based; method in brief: as §2

Compound: CC(C)C[C@H](NC(=O)[C@H](Cc1ccccc1)NC(=O)c1cnccn1)B(O)O
- Activity [1]: inactive

- inhibition [2]: Active
- inhibition [3]: Active
- inhibition [4]: Active
- inhibition [5]: Active
- inhibition [6]: Active
- inhibition [9]: Active
- inhibition [11]: Active
- inhibition [12]: Active
- inhibition [13]: Active
- inhibition [16]: Active
- inhibition [17]: Active
- inhibition [18]: Active
- inhibition [22]: Active
- inhibition [23]: Active
- inhibition [26]: Active
- inhibition [28]: Active
- inhibition [29]: Active
- inhibition [31]: Active
- inhibition [32]: Active
Compound: CC[C@H](C)n1cc(C)c2c(C(=O)NCc3c(C)cc(C)[nH]c3=O)cc(-c3ccc(N4CCNCC4)nc3)cc21
- Activity [1]: Active
- Activity [7]: Active
- Activity [8]: Active
- Activity [10]: Active
- Activity [14]: Active
- Activity [15]: Active
- inhibition [19]: Active
- Activity [20]: Active
- Activity [21]: Active
- Activity [24]: Active
- Activity [25]: Active
- Activity [27]: Active
- Activity [30]: Active
